# Published values from different studies.
# Lines come from different studies, so protocols differ.
# Cell line: A549
# Observed: cell growth or viability
SMILES,assay,setting,quantity,result
O=C(Nc1ccc(Cl)cc1)Nc1ccc(-c2cn(Cc3cccc(Cl)c3)nn2)cc1,CCK-8,"20 µM, 72 h",viability,64.6%
Nc1nc2ccc(-c3c/c(=N\c4ccccc4NC(=O)C4CCNC4)c4ccccc4o3)cc2o1 (stereo not shown),CCK-8,1 µM,inhibition,22.7%
O=C(Nc1ccc(Cl)cc1)Nc1cccc(-c2cn(Cc3cccc(Br)c3)nn2)c1,CCK-8,"50 µM, 72 h",viability,145%
NCCC(=O)Nc1ccc(/N=c2\cc(-c3ccc4c(c3)OCO4)oc3ccccc23)cc1,CCK-8,1 µM,inhibition,-1.6%
CCCCCCCCCCCCCCCCCCOc1ccc(CC(=O)OCC[N+]2(C)CCCCC2)cc1,SRB,10 µM,inhibition,11.1%
O=C(Nc1cccc(-c2cn(Cc3ccc(Cl)cc3)nn2)c1)Nc1ccccc1Br,CCK-8,"20 µM, 72 h",viability,159%
COc1ccc(NC(=O)NCc2cn(Cc3ccc(C)cc3)nn2)cc1,CCK-8,"50 µM, 72 h",viability,71.5%
NCCC(=O)Nc1ccccc1/N=c1\cc(-c2ccc3nc(N)oc3c2)oc2cc(O)ccc12,CCK-8,1 µM,inhibition,23.2%
COc1ccc(NC(=O)NCc2cn(Cc3ccc(Br)cc3)nn2)cc1,CCK-8,"20 µM, 72 h",viability,102%
CCCCCCCCCCCCCCCCCCOc1ccccc1CC(=O)OCC[N+]1(C)CCCCC1,SRB,10 µM,inhibition,57.8%
COc1ccc(NC(=O)NCc2cn(Cc3ccccc3C)nn2)cc1,CCK-8,"50 µM, 72 h",viability,68%
CCCCCCCCCCCCCCCCCCOc1ccccc1CC(=O)OCC[N+]1(C)CCOCC1,SRB,10 µM,inhibition,37.4%
NCCCCC(=O)Nc1ccccc1/N=c1\cc(-c2ccc3c(c2)OCO3)oc2ccccc12,CCK-8,1 µM,inhibition,3.56%
Cc1c(Cl)c(=O)oc2cc(OCCCCSC#N)ccc12,SRB,,GI50,13 µM
O=C(NCc1cn(Cc2ccc(Br)cc2)nn1)Nc1ccc(Cl)cc1,CCK-8,"20 µM, 72 h",viability,102%
COc1ccc(NC(=O)Nc2cccc(-c3cn(Cc4cccc(Cl)c4)nn3)c2)cc1,CCK-8,"50 µM, 72 h",viability,237%
O=C(NCc1cn(Cc2cccc(Cl)c2)nn1)Nc1ccc(Cl)cc1,CCK-8,"20 µM, 72 h",viability,76.7%
CCCCCCCCCCCCCCCCCCOc1cccc(CC(=O)OCC[N+](C)(C)C)c1,SRB,10 µM,inhibition,8.12%
C[C@H](N)C(=O)Nc1ccccc1/N=c1\cc(-c2ccc3c(c2)OCCO3)oc2c(N)cccc12,CCK-8,1 µM,inhibition,0.27%
CCC(=O)NCc1ccc(-c2cnc(C3CN(C(=O)c4ccc(NC(=O)[C@@H]5CC(C)(C)CN5)s4)C3)s2)c2ccccc12,,14 days,GI50,0.46 µM
N#CSCc1cc(=O)oc2cc(O)ccc12,SRB,,GI50,5.8 µM
O=C(Nc1ccc(-c2cn(Cc3ccc(Br)cc3)nn2)cc1)Nc1ccccc1Br,CCK-8,"50 µM, 72 h",viability,89%
COc1ccc(NC(=O)Nc2ccc(-c3cn(Cc4cccc(Cl)c4)nn3)cc2)cc1,CCK-8,"20 µM, 72 h",viability,102%
NCCCC(=O)Nc1ccccc1/N=c1\cc(-c2ccc3c(c2)OCO3)oc2ccccc12,CCK-8,1 µM,inhibition,-0.2%
COc1ccc(NC(=O)NCc2cn(Cc3ccc(Cl)cc3)nn2)cc1,CCK-8,"20 µM, 72 h",viability,71.9%
CCCCCCCCCCCCCCCCCCOc1ccccc1CC(=O)OCC[N+]1(C)CCCC1,SRB,10 µM,inhibition,77%
CCOc1ccc(C(=O)CC(SCc2ccc(Cl)cc2)C(=O)OC)cc1 (stereo not shown),MTT,48 h,EC50,> 250 µM
O=C(Nc1ccccc1/N=c1\cc(-c2ccc3c(c2)OCCO3)oc2cc(F)ccc12)N1CCOCC1,CCK-8,1 µM,inhibition,-4.17%
CCCCCCCCCCCCCCCCCCOc1cccc(CC(=O)OCC[N+]2(C)CCCCC2)c1,SRB,10 µM,inhibition,9.38%
O=C(Nc1ccc(Cl)cc1)Nc1ccc(-c2cn(Cc3ccc(Br)cc3)nn2)cc1,CCK-8,"20 µM, 72 h",viability,69.1%
CCCCCCCCCCCCCCCCCCOc1ccccc1CC(=O)OCC[N+](CC)(CC)CC,SRB,10 µM,inhibition,70.7%
O=C(NCc1cn(Cc2ccc(Br)cc2)nn1)Nc1ccccc1Br,CCK-8,"50 µM, 72 h",viability,91.5%
Cc1cc(=O)oc2cc(OCCCCSC#N)ccc12,SRB,,GI50,5 µM
O=C(Nc1ccc(Cl)cc1)Nc1cccc(-c2cn(Cc3cccc(Cl)c3)nn2)c1,CCK-8,"20 µM, 72 h",viability,115%
CCCCCCCCCCCCCCCCCCOc1ccc(CC(=O)OCC[N+]2(C)CCCC2)cc1,SRB,10 µM,inhibition,2.78%
C[C@H](N)C(=O)Nc1ccccc1/N=c1\cc(-c2ccc3c(c2)OCCO3)oc2cc(F)ccc12,CCK-8,1 µM,inhibition,-0.65%
COc1ccc(NC(=O)Nc2ccc(-c3cn(Cc4ccc(C)cc4)nn3)cc2)cc1,CCK-8,"20 µM, 72 h",viability,67.9%
